Converted amounts (≈) assume the structure as drawn.
Test system: not listed separately
Assay: Antioxidant activity assessed as nitric oxide radical scavenging activity after 150 mins
Assay type: functional
Conditions: not given
Procedure, shortened: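 10 mM sodium nitroprusside (4 mL), PBS pH 7.4 (1 mL) and sample or ascorbic acid in DMSO (1 mL, 12.5–100 µg/mL), incubated 150 min at 25 °C. Nitrite detected with sulphanilic acid (5 min) then naphthylethylenediamine (30 min, diffused light). Read at […]. Triplicate. % inhibition = [1 − (Vt/Vc)] × 100. IC50 derived from it.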

Row | SMILES | IC50 [µg/mL]
1 | COc1cccc(-c2nc(NN)n(C)c(=O)c2C#N)c1OC | 54 (≈ 179 µM)

Test system: not listed separately
Assay: Antioxidant activity assessed as hydrogen peroxide scavenging activity after 10 mins
Assay type: functional
Conditions: not given
Procedure, shortened: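 H2O2 (20 mM) in PBS pH 7.4. 1 mL of sample or ascorbic acid in methanol (12.5–100 µg/mL) added to 2 mL H2O2 solution. A230 read after 10 min. % inhibition = [1 − (Vt/Vc)] × 100. Triplicate, averaged. IC50 derived from % inhibition across concentrations.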

Row | SMILES | IC50 [µg/mL]
2 | COc1cccc(-c2nc(NN)n(C)c(=O)c2C#N)c1OC | 36 (≈ 119 µM)

Test system: not listed separately
Assay: Antioxidant activity assessed as inhibition of lipid peroxidation using egg lecithin liposomes incubated for 1 hr
Assay type: functional
Conditions: not given
Procedure, shortened: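 Egg lecithin (3 mg/mL, phosphate buffer pH 7.4) sonicated 10 min to form liposomes. Sample or ascorbic acid (12.5–100 µg/mL) added. Peroxidation induced with FeCl3 and L-ascorbic acid, 1 h at 37 °C. Stopped with HCl/TCA/TBA/BHA, boiled 15 min, centrifuged, supernatant read at 532 nm. Triplicate. % inhibition vs control. IC50 derived.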

Row | SMILES | IC50 [µg/mL]
3 | COc1cccc(-c2nc(NN)n(C)c(=O)c2C#N)c1OC | 37 (≈ 123 µM)

Test system: not listed separately
Assay: Antioxidant activity assessed as potassium ferricyanide ion reducing power after 20 mins
Assay type: functional
Conditions: not given
Procedure, shortened: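 Oyaizu method. Samples or ascorbic acid in DMF (12.5–100 µg/mL) mixed with 0.2 M phosphate buffer pH 6.6 and 1% potassium ferricyanide, 20 min at 50 °C. 10% TCA added, centrifuged. Supernatant mixed with water and 0.1% FeCl3, read at 700 nm. % = [(Vt/Vc) − 1] × 100. IC50 derived.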

Row | SMILES | IC50 [µg/mL]
4 | COc1cccc(-c2nc(NN)n(C)c(=O)c2C#N)c1OC | 44 (≈ 146 µM)

Test system: not listed separately
Assay: Antiinflammatory activity assessed as inhibition of albumin denaturation at 100 ug/ml by UV-visible spectrophotometry
Assay type: functional
Conditions: not given
Procedure, shortened: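 Compounds dissolved in minimal DMF, diluted in PBS pH 7.4 (final DMF <2.5%). 1 mL test solution (100 µg/mL) plus 1 mL 1% albumin in PBS, 15 min at 27 ± 1 °C, then heated 10 min at 60 ± 1 °C. After cooling, turbidity read at 660 nm. % inhibition = [(Vt/Vc) − 1] × 100 against a no-drug control. Triplicate, averaged. Diclofenac standard.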

Row | SMILES | inhibition [%]
5 | COc1cccc(-c2nc(NN)n(C)c(=O)c2C#N)c1OC | 24.6

Test system: Metaphire posthuma
Assay: Anthelmintic activity against Pheretima posthuma assessed as time taken for complete parasite paralysis at 0.1% w/v
Assay type: functional
Conditions: not given
Procedure, shortened: (§1)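 Earthworms (Pheretima posthuma) exposed to test solutions at 0.1, 0.2 and 0.5% w/v; time in minutes to complete paralysis (worms motionless) recorded. Albendazole as standard. Mean of three determinations ± S.D.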

Row | SMILES | Time [min]
6 | COc1cccc(-c2nc(NN)n(C)c(=O)c2C#N)c1OC | 55.23

Test system: Metaphire posthuma
Assay: Anthelmintic activity against Pheretima posthuma assessed as time taken for complete parasite paralysis at 0.2% w/v
Assay type: functional
Conditions: not given
Procedure, shortened: as §1

Row | SMILES | Time [min]
7 | COc1cccc(-c2nc(NN)n(C)c(=O)c2C#N)c1OC | 55.57

Test system: Metaphire posthuma
Assay: Anthelmintic activity against Pheretima posthuma assessed as time taken for complete parasite paralysis at 0.5% w/v
Assay type: functional
Conditions: not given
Procedure, shortened: as §1

Row | SMILES | Time [min]
8 | COc1cccc(-c2nc(NN)n(C)c(=O)c2C#N)c1OC | 51.42

Test system: Metaphire posthuma
Assay: Anthelmintic activity against Pheretima posthuma assessed as time taken for parasite death at 0.1% w/v
Assay type: functional
Conditions: not given
Procedure, shortened: (§2)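 Earthworms (Pheretima posthuma, spelled Perituma posthuma in text) exposed to test compounds at 0.1, 0.2 and 0.5% w/v. Albendazole served as standard, with an untreated control. Paralysis was recorded as the time until worms became motionless, then time to death was recorded, in minutes. Each value is the mean of three determinations with S.D.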

Row | SMILES | Time [min]
9 | COc1cccc(-c2nc(NN)n(C)c(=O)c2C#N)c1OC | 71.45

Test system: Metaphire posthuma
Assay: Anthelmintic activity against Pheretima posthuma assessed as time taken for parasite death at 0.2% w/v
Assay type: functional
Conditions: not given
Procedure, shortened: as §2

Row | SMILES | Time [min]
10 | COc1cccc(-c2nc(NN)n(C)c(=O)c2C#N)c1OC | 70.25

Test system: Metaphire posthuma
Assay: Anthelmintic activity against Pheretima posthuma assessed as time taken for parasite death at 0.5% w/v
Assay type: functional
Conditions: not given
Procedure, shortened: as §2

Row | SMILES | Time [min]
11 | COc1cccc(-c2nc(NN)n(C)c(=O)c2C#N)c1OC | 67.22

Test system: Escherichia coli
Assay: Antimicrobial activity against Escherichia coli at 25 ug/ml by agar plate diffusion technique
Assay type: functional
Conditions: read-out: IZ
Procedure, shortened: (§3)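 Agar plate diffusion against E. coli, P. aeruginosa, S. aureus and B. subtilis, with compounds at 25, 50 and 100 µg/mL. Streptomycin as standard.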

Row | SMILES | zone of inhibition at 25 µg/mL [mm]
12 | COc1cccc(-c2nc(NN)n(C)c(=O)c2C#N)c1OC | 7.38

Test system: Escherichia coli
Assay: Antimicrobial activity against Escherichia coli at 50 ug/ml by agar plate diffusion technique
Assay type: functional
Conditions: read-out: IZ
Procedure, shortened: as §3

Row | SMILES | zone of inhibition at 50 µg/mL [mm]
13 | COc1cccc(-c2nc(NN)n(C)c(=O)c2C#N)c1OC | 7.16

Test system: Escherichia coli
Assay: Antimicrobial activity against Escherichia coli at 100 ug/ml by agar plate diffusion technique
Assay type: functional
Conditions: read-out: IZ
Procedure, shortened: as §3

Row | SMILES | zone of inhibition at 100 µg/mL [mm]
14 | COc1cccc(-c2nc(NN)n(C)c(=O)c2C#N)c1OC | 8.12

Test system: Pseudomonas aeruginosa
Assay: Antimicrobial activity against Pseudomonas aeruginosa at 25 ug/ml by agar plate diffusion technique
Assay type: functional
Conditions: read-out: IZ
Procedure, shortened: as §3

Row | SMILES | zone of inhibition at 25 µg/mL [mm]
15 | COc1cccc(-c2nc(NN)n(C)c(=O)c2C#N)c1OC | 6.15

Test system: Pseudomonas aeruginosa
Assay: Antimicrobial activity against Pseudomonas aeruginosa at 50 ug/ml by agar plate diffusion technique
Assay type: functional
Conditions: read-out: IZ
Procedure, shortened: as §3

Row | SMILES | zone of inhibition at 50 µg/mL [mm]
16 | COc1cccc(-c2nc(NN)n(C)c(=O)c2C#N)c1OC | 8.12

Test system: Pseudomonas aeruginosa
Assay: Antimicrobial activity against Pseudomonas aeruginosa at 100 ug/ml by agar plate diffusion technique
Assay type: functional
Conditions: read-out: IZ
Procedure, shortened: as §3

Row | SMILES | zone of inhibition at 100 µg/mL [mm]
17 | COc1cccc(-c2nc(NN)n(C)c(=O)c2C#N)c1OC | 9.15

Test system: Bacillus subtilis
Assay: Antimicrobial activity against Bacillus subtilis at 25 ug/ml by agar plate diffusion technique
Assay type: functional
Conditions: read-out: IZ
Procedure, shortened: as §3

Row | SMILES | zone of inhibition at 25 µg/mL [mm]
18 | COc1cccc(-c2nc(NN)n(C)c(=O)c2C#N)c1OC | 9.9

Test system: Bacillus subtilis
Assay: Antimicrobial activity against Bacillus subtilis at 50 ug/ml by agar plate diffusion technique
Assay type: functional
Conditions: read-out: IZ
Procedure, shortened: as §3

Row | SMILES | zone of inhibition at 50 µg/mL [mm]
19 | COc1cccc(-c2nc(NN)n(C)c(=O)c2C#N)c1OC | 12.2

Test system: Bacillus subtilis
Assay: Antimicrobial activity against Bacillus subtilis at 100 ug/ml by agar plate diffusion technique
Assay type: functional
Conditions: read-out: IZ
Procedure, shortened: as §3

Row | SMILES | zone of inhibition at 100 µg/mL [mm]
20 | COc1cccc(-c2nc(NN)n(C)c(=O)c2C#N)c1OC | 16.7

Test system: Staphylococcus aureus
Assay: Antimicrobial activity against Staphylococcus aureus at 25 ug/ml by agar plate diffusion technique
Assay type: functional
Conditions: read-out: IZ
Procedure, shortened: as §3

Row | SMILES | zone of inhibition at 25 µg/mL [mm]
21 | COc1cccc(-c2nc(NN)n(C)c(=O)c2C#N)c1OC | 8.72

Test system: Staphylococcus aureus
Assay: Antimicrobial activity against Staphylococcus aureus at 50 ug/ml by agar plate diffusion technique
Assay type: functional
Conditions: read-out: IZ
Procedure, shortened: as §3

Row | SMILES | zone of inhibition at 50 µg/mL [mm]
22 | COc1cccc(-c2nc(NN)n(C)c(=O)c2C#N)c1OC | 11.2

Test system: Staphylococcus aureus
Assay: Antimicrobial activity against Staphylococcus aureus at 100 ug/ml by agar plate diffusion technique
Assay type: functional
Conditions: read-out: IZ
Procedure, shortened: as §3

Row | SMILES | zone of inhibition at 100 µg/mL [mm]
23 | COc1cccc(-c2nc(NN)n(C)c(=O)c2C#N)c1OC | 15.8

Test system: Candida albicans
Assay: Antimicrobial activity against Candida albicans at 25 ug/ml by paper disc method
Assay type: functional
Conditions: read-out: IZ
Procedure, shortened: (§4)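 Paper disc method against A. niger and C. albicans, with compounds at 25, 50 and 100 µg/mL. Amphotericin-B as standard.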

Row | SMILES | zone of inhibition at 25 µg/mL [mm]
24 | COc1cccc(-c2nc(NN)n(C)c(=O)c2C#N)c1OC | 10.1

Test system: Candida albicans
Assay: Antimicrobial activity against Candida albicans at 50 ug/ml by paper disc method
Assay type: functional
Conditions: read-out: IZ
Procedure, shortened: as §4

Row | SMILES | zone of inhibition at 50 µg/mL [mm]
25 | COc1cccc(-c2nc(NN)n(C)c(=O)c2C#N)c1OC | 11

Test system: Candida albicans
Assay: Antimicrobial activity against Candida albicans at 100 ug/ml by paper disc method
Assay type: functional
Conditions: read-out: IZ
Procedure, shortened: as §4

Row | SMILES | zone of inhibition at 100 µg/mL [mm]
26 | COc1cccc(-c2nc(NN)n(C)c(=O)c2C#N)c1OC | 17.9

Test system: Aspergillus niger
Assay: Antimicrobial activity against Aspergillus niger at 25 ug/ml by paper disc method
Assay type: functional
Conditions: read-out: IZ
Procedure, shortened: as §4

Row | SMILES | zone of inhibition at 25 µg/mL [mm]
27 | COc1cccc(-c2nc(NN)n(C)c(=O)c2C#N)c1OC | 8.38

Test system: Aspergillus niger
Assay: Antimicrobial activity against Aspergillus niger at 50 ug/ml by paper disc method
Assay type: functional
Conditions: read-out: IZ
Procedure, shortened: as §4

Row | SMILES | zone of inhibition at 50 µg/mL [mm]
28 | COc1cccc(-c2nc(NN)n(C)c(=O)c2C#N)c1OC | 10.3

Test system: Aspergillus niger
Assay: Antimicrobial activity against Aspergillus niger at 100 ug/ml by paper disc method
Assay type: functional
Conditions: read-out: IZ
Procedure, shortened: as §4

Row | SMILES | zone of inhibition at 100 µg/mL [mm]
29 | COc1cccc(-c2nc(NN)n(C)c(=O)c2C#N)c1OC | 16.7

Reference: ChEMBL document CHEMBL1821590, “Novel dihydropyrimidines and its pyrazole derivatives: synthesis and pharmacological screening” (Eur J Med Chem, 2011)
